≈ marks a conversion by molar mass, not a printed value.
Columns and labels:
Format in all cases: functional
Staphylococcus aureus [1] = test: Antibacterial activity against ermC-inducible resistant Staphylococcus aureus after 20 hrs by agar dilution method
Outline: (§1)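 Agar dilution MIC. The inoculum came from a seed culture in Sensitivity test broth. A 5 µl portion of a cell suspension of about 10^6 CFU/ml was inoculated onto Sensitivity disk agar supplemented with 5% horse blood. Plates were incubated at 37 °C for 20 h, then MIC was read.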

Streptococcus pneumoniae [2] = test: Antibacterial activity against mefE efflux-resistant Streptococcus pneumoniae after 20 hrs by agar dilution method
Outline: (§2)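 Agar dilution MIC. Streptococcal strains were pre-cultured on blood agar plates. A 5 µl portion of a cell suspension of about 10^6 CFU/ml was inoculated onto Sensitivity disk agar supplemented with 5% horse blood. Plates were incubated at 37 °C for 20 h, then MIC was read.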

Haemophilus influenzae [3] = test: Antibacterial activity against standard Haemophilus influenzae after 20 hrs by agar dilution method
Outline: (§3)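 MIC by agar dilution. Strains grown on blood agar plates for seed culture. About 5 µl of a suspension of roughly 10^6 CFU/ml spotted onto Sensitivity disk agar with 5% horse blood. Plates incubated at 37 °C for 20 h, then MIC read.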

Haemophilus influenzae [4] = test: Antibacterial activity against susceptible Haemophilus influenzae after 20 hrs by agar dilution method; outline: as §3
Streptococcus pyogenes [5] = test: Antibacterial activity against mefE efflux-resistant Streptococcus pyogenes after 20 hrs by agar dilution method; outline: as §2
Streptococcus pneumoniae [6] = test: Antibacterial activity against ermB-constitutive resistant Streptococcus pneumoniae after 20 hrs by agar dilution method; outline: as §2
Streptococcus pyogenes [7] = test: Antibacterial activity against ermB-constitutive resistant Streptococcus pyogenes after 20 hrs by agar dilution method; outline: as §2
Moraxella catarrhalis = test: Antibacterial activity against standard Moraxella catarrhalis after 20 hrs by agar dilution method; outline: as §3
Streptococcus pneumoniae [8] = test: Antibacterial activity against ermB-inducible resistant Streptococcus pneumoniae after 20 hrs by agar dilution method; outline: as §2
Staphylococcus aureus [9] = test: Antibacterial activity against susceptible Staphylococcus aureus after 20 hrs by agar dilution method; outline: as §1
Staphylococcus aureus [10] = test: Antibacterial activity against ermB-inducible resistant Staphylococcus aureus after 20 hrs by agar dilution method; outline: as §1
Streptococcus pneumoniae [11] = test: Antibacterial activity against susceptible Streptococcus pneumoniae after 20 hrs by agar dilution method; outline: as §3
Staphylococcus aureus [12] = test: Antibacterial activity against standard Staphylococcus aureus after 20 hrs by agar dilution method; outline: as §1
Streptococcus pyogenes [13] = test: Antibacterial activity against standard Streptococcus pyogenes after 20 hrs by agar dilution method; outline: as §3
Staphylococcus aureus [14] = test: Antibacterial activity against ermA-constitutive resistant Staphylococcus aureus after 20 hrs by agar dilution method; outline: as §1

SMILES | MIC (Staphylococcus aureus [1]) [µg/mL] | MIC (Streptococcus pneumoniae [2]) [µg/mL] | MIC (Haemophilus influenzae [3]) [µg/mL] | MIC (Haemophilus influenzae [4]) [µg/mL] | MIC (Streptococcus pyogenes [5]) [µg/mL] | MIC (Streptococcus pneumoniae [6]) [µg/mL] | MIC (Streptococcus pyogenes [7]) [µg/mL] | MIC (Moraxella catarrhalis) [µg/mL] | MIC (Streptococcus pneumoniae [8]) [µg/mL] | MIC (Staphylococcus aureus [9]) [µg/mL] | MIC (Staphylococcus aureus [10]) [µg/mL] | MIC (Streptococcus pneumoniae [11]) [µg/mL] | MIC (Staphylococcus aureus [12]) [µg/mL] | MIC (Streptococcus pyogenes [13]) [µg/mL] | MIC (Staphylococcus aureus [14]) [µg/mL]
CCC(=O)O[C@@H]1CC(=O)O[C@H](C)C[C@H](O)[C@H](N(C)Cc2ccccc2)/C=C/[C@H](OC(C)=O)[C@H](C)C[C@H](CC=O)[C@H](O[C@@H]2O[C@H](C)[C@@H](O[C@H]3C[C@@](C)(O)[C@@H](OC(=O)CC)[C@H](C)O3)[C@H](N(C)C)[C@H]2O)[C@H]1OC | 0.39 (≈ 0.393 µM) | 0.1 (≈ 0.101 µM) | 3.13 (≈ 3.15 µM) | 25 (≈ 25.2 µM) | 0.39 (≈ 0.393 µM) | > 100 | > 100 | 0.39 (≈ 0.393 µM) | 100 (≈ 101 µM) | 0.39 (≈ 0.393 µM) | 0.2 (≈ 0.201 µM) | 0.1 (≈ 0.101 µM) | 0.39 (≈ 0.393 µM) | 0.1 (≈ 0.101 µM) | > 100
CCC(=O)O[C@@H]1CC(=O)O[C@H](C)C[C@H](O)[C@H](N(C)CCCc2ccnc3ccccc23)/C=C/[C@H](OC(C)=O)[C@H](C)C[C@H](CC=O)[C@H](O[C@@H]2O[C@H](C)[C@@H](O[C@H]3C[C@@](C)(O)[C@@H](OC(=O)CC)[C@H](C)O3)[C@H](N(C)C)[C@H]2O)[C@H]1OC | 0.2 (≈ 0.187 µM) | 0.025 (≈ 0.0233 µM) | 1.56 (≈ 1.45 µM) | 12.5 (≈ 11.7 µM) | 0.1 (≈ 0.0933 µM) | 50 (≈ 46.6 µM) | > 100 | 0.39 (≈ 0.364 µM) | 0.78 (≈ 0.727 µM) | 0.1 (≈ 0.0933 µM) | 0.1 (≈ 0.0933 µM) | 0.013 (≈ 0.0121 µM) | 0.1 (≈ 0.0933 µM) | 0.05 (≈ 0.0466 µM) | > 100
CCC(=O)O[C@@H]1CC(=O)O[C@H](C)C[C@H](O)[C@H](N(C)C)/C=C/[C@H](OC(C)=O)[C@H](C)C[C@H](CC=O)[C@H](O[C@@H]2O[C@H](C)[C@@H](O[C@H]3C[C@@](C)(O)[C@@H](OC(=O)CC)[C@H](C)O3)[C@H](N(C)C)[C@H]2O)[C@H]1OC | 0.78 (≈ 0.851 µM) | 0.2 (≈ 0.218 µM) | 1.56 (≈ 1.7 µM) | 25 (≈ 27.3 µM) | 0.39 (≈ 0.425 µM) | > 100 | > 100 | 1.56 (≈ 1.7 µM) | > 100 | 0.78 (≈ 0.851 µM) | 1.56 (≈ 1.7 µM) | 0.2 (≈ 0.218 µM) | 0.78 (≈ 0.851 µM) | 0.2 (≈ 0.218 µM) | > 100
